Screening results as filed in PubChem.
STAT1 activator = STAT1 signaling activation | 2.6% of 200,000 active | NIH 3T3 STAT1-luciferase reporter, IFN-gamma, luminescence; 100% = IFN-gamma alone, no compound | activation (% of control), % at 5.5 µM;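 active = activation above the screen-wide mean activation plus 3 SD, cut at about 130% in these data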
NF-kB expr up = NF-kB expression increase, human neuronal cells. NF-kB reporter expression; hits give high values. fold change at 12.5 µM. 1.6% of 190,000 active; in the data active = fold change above about 3.3
STAT3 act = activators of IL-6 induced STAT3 signaling; U3A cells, IL-6 STAT3-luciferase reporter, luminescence; 100% = signal with IL-6 EC80 alone; activation (% of control), % at 5.6 µM; 0.91% of 190,000 active;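 active = activation above the screen-wide mean of compound activation plus 3 SD, cut at about 130% in these data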
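Material: STAT1-lacking human U3A cells, STAT3 luciferase reporter | Benchmarks: IL-6-only wells as 100% reference | Probe or stimulus: IL-6 (33 ng/mL) | Timing: Compound 1 h, then IL-6 6 h at 37 °C | Detection: Luminescence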
STAT1 blocker = STAT1 signaling inhibition; inhibition, % at 5.5 µM; 0.35% of 200,000 active; NIH 3T3 STAT1-luciferase reporter, IFN-gamma, luminescence;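 active = inhibition above a set limit, the mean inhibition across all tested compounds plus 3 SD, cut at about 34% in these data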
APP 5'UTR act = APP 5'UTR luciferase reporter activation | SH-SY5Y APP 5'UTR luciferase reporter, luminescence; zero percent = DMSO vehicle wells | activation, % at 2 µM | 1% of 190,000 active | AID 1276;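 active = activation above a set limit, based on mean plus 3 SD of controls, cut at about 140% in these data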
STAT3 blocker = reduces IL-6 driven STAT3 reporter signal. U3A cells, IL-6 STAT3-luciferase reporter, luminescence; host cell line lacks STAT1. inhibition, % at 5.5 µM. 0.89% of 190,000 active. AID 862;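 active = inhibition above the mean inhibition across all screened compounds plus 3 SD, cut at about 44% in these data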
Of the large screens only hits and unclear results are named; the others gave an inactive call. Hits are enriched below; roughly 4.9% of the tested compounds scored in any of these assays.

Cn1c(=O)c(C(=O)NCC2CCCO2)c(O)c2ccccc21 (configuration not stated)	STAT1 activator 129
Cn1cc(/C=N\NC(=O)c2cccs2)c2ccccc21	STAT1 activator 128.8
Oc1ccccc1CNc1ccc2c(c1)OCCO2	none
CCCCN1CCc2c([nH]c3ccccc23)C1=O	STAT1 activator 137
CCN1CCN(c2ccc(NC(=O)c3cccc(F)c3)cc2Cl)CC1	STAT1 activator 136
CCc1ccc2oc(-c3ccc(OC)cc3)cc(=Nc3cccc(C(=O)O)c3)c2c1	NF-kB expr up 7.2, APP 5'UTR act 204
Cc1ccc(-n2nc(C)cc2Nc2ncc(Cl)cc2Cl)cc1	STAT3 act 134.5
O=c1[nH]c(S)nc2sc3c(c12)CCCC3	none
C(=N\NC1=Nc2cccc3cccc1c23)/c1ccccc1	STAT1 activator 179.8, STAT3 act 143.8
O=C(NCC(=O)N(c1cccc(F)c1)C(C(=O)NC1CCCC1)c1cccnc1)c1cccs1 (configuration not stated)	none
O=C(NNc1nc2cc3c(cc2s1)OCCO3)c1ccccc1	STAT1 activator 132.0
Cc1cccc(NC(=S)N=Nc2c(O)n(CN3CCOCC3)c3ccccc23)c1C	none
COc1cccc(N=c2oc3ccccc3cc2-c2nc3ccccc3[nH]2)c1	STAT1 activator 146.6, NF-kB expr up 3.51, STAT3 act 143.3
O=C(Nc1ccc(Cl)c([N+](=O)[O-])c1)c1ccc2c(c1)OCCO2	STAT1 activator 139, NF-kB expr up 3.7, APP 5'UTR act 168
Cc1cccc(NC(=O)/C(C#N)=C\c2cc(C)n(-c3ccc(C(=O)O)cc3)c2C)c1	none
Cc1cc(N)n2nc(-c3ccccc3)cc2n1	STAT1 activator 146, NF-kB expr up 5.4
CCc1ccc(N(CC(=O)Nc2ccccc2C(=O)N2CCOCC2)S(C)(=O)=O)cc1	none
COc1ccc(-c2cn3cc(Br)cnc3n2)cc1	STAT1 activator 134.6
O=C(O)c1c(-c2ccccc2)c(-c2ccccc2)nc2ccccc12	none
CC(=O)N1N=C(c2ccc(Cl)cc2)OC1c1ccc(C(C)C)cc1 (configuration not stated)	STAT1 activator 133
O=C1CCC/C1=C/Nc1ccc2c(c1)OCO2	none
Cc1ccc2nc(-c3ccc(NC(=O)COC(=O)c4cncc(Br)c4)cc3)sc2c1	STAT1 activator 144, NF-kB expr up 6.5, APP 5'UTR act 152
COc1ccc(NC2=Nc3cccc4cccc2c34)cc1OC	none
COc1ccc(/C=N/Nc2nccnc2Cl)cc1	APP 5'UTR act 164
O=C/C(=C\Nc1ccccn1)c1nc2cc(Cl)ccc2o1	STAT3 act 135
COc1ccc(-n2cnc3cc(NCc4cccs4)ccc32)cc1	STAT1 activator 131.0
CCOC(=O)c1noc(C)c1C(=O)Nc1nccs1	NF-kB expr up 6
COc1cccc(NC(=O)N2CCCC2C(=O)NCc2ccccc2)c1 (configuration not stated)	none
CN(C)/N=C/c1ccc(OS(=O)(=O)c2ccccc2)cc1	STAT1 activator 139.9, NF-kB expr up 4.78
O=C(Nc1cccc(Cl)c1)Nc1nccs1	none
COCCCn1c(SCC(=O)NNC(=O)c2cccc(O)c2)nnc1-c1ccncc1	none
Cc1ccc(OCCSc2nnc(C)c(=O)n2N)cc1	none
COCCNCC(=O)Nc1ccc(OC(F)(F)F)cc1	none
O=C(Nc1nncs1)c1cc2c(s1)CCC2	none
Cc1ccc(C(=O)N2CCN(c3ncnc4c(-c5ccccc5)nsc34)CC2)cc1	none
Cc1cc(NC(=O)c2ccc3c(c2)OCCO3)ccc1NC(=O)c1cc2ccccc2o1	none
Clc1nc(-c2ccccc2)cc(-c2ccc(Br)cc2)n1	STAT3 act 138 (no result: NF-kB expr up)
CCn1c(=O)c2cc(C(=O)N3CCOCC3)sc2c2ccccc21	none
Cc1cc(C)cc(C(=O)Nc2ccc(N3CCN(S(C)(=O)=O)CC3)cc2)c1	none
CC(=O)N1N=C(c2ccc(C)cc2)CC1c1ccco1 (configuration not stated)	none
COc1ccccc1C(=O)NC(=S)N1CCCc2ccccc21	none
O=C(CCl)N=c1sccn1Cc1cccc2ccccc12	STAT1 blocker 92, STAT3 blocker 81
COC(=O)c1ccc(/C=C/c2ccc3cccc(OC(C)=O)c3n2)cc1	NF-kB expr up 3.7
Cc1c(C(=O)Nc2cccc(N(C)S(C)(=O)=O)c2)cccc1[N+](=O)[O-]	none
c1ccc(-n2ncc3c(NCc4cccs4)ncnc32)cc1	STAT1 activator 137.8
Oc1ccc2c(c1)oc1cc(O)ccc12	NF-kB expr up 6.95
O=C(CCSc1ccccc1)N1CCCC1	STAT1 activator 134.3
O=C(CCN1C(=O)c2ccccc2C1=O)Nc1ccc(-c2nc3ccccc3s2)cc1	STAT1 activator 142, APP 5'UTR act 136
O=C(CS(=O)(=O)c1c[nH]c2ccccc12)N1CCc2ccccc21	none (no result: STAT3 act, STAT3 blocker)
Cc1ccc(N2Cc3ccccc3C2=S)cc1	STAT1 activator 136.1, NF-kB expr up 6.75, APP 5'UTR act 200.8
COc1ccc(-c2nc3c(c(=O)n(C)c(=O)n3C)n2CC2CC(c3ccccc3)=NO2)cc1OC (configuration not stated)	none (no result: NF-kB expr up)
COC(=O)c1cccc(Oc2nc3c(c(=O)n(C)c(=O)n3C)n2C(C)C)c1	none
O=C(CSc1nc2ccccc2s1)N1c2ccccc2Sc2ccc(Cl)cc21	none
CCCC(=O)N1CCc2cc(-c3nc(N)sc3C)ccc21	STAT1 activator 137
Oc1ccccc1CNc1ccc(Br)cn1	NF-kB expr up 5.38
C=CCSc1nc2ccccc2n1C(=O)/C=C/c1cc(OC)c(OC)c(OC)c1	STAT1 activator 145.0
O=C(Nc1nc2ccc(F)cc2s1)C1CCCO1 (configuration not stated)	STAT1 activator 146, NF-kB expr up 3.9
Oc1c(N=Nc2ccccn2)ccc2ccccc12	NF-kB expr up 3.6
Cc1ccc2nc(-c3ccc(SCC(=O)Nc4nnc(C)s4)nc3)[nH]c2c1	none
CC(C)N(Cc1ccccc1)C(=S)NC1CCCCC1	none
COc1ccc(CNC(=O)c2noc3c2CCCCC3)cc1	none
COc1ccc(-c2cn3cc(C)ccc3n2)cc1F	STAT1 blocker 63.2, APP 5'UTR act 146.6, STAT3 blocker 87.2
COc1ccccc1NC(=O)CNC(=O)c1ccc([N+](=O)[O-])cc1	none
CN=c1scc(-c2ccccc2F)n1/N=C/c1ccc(O)c(O)c1O	STAT1 blocker 87, STAT3 blocker 50
Cc1nn(-c2ccc(F)cc2)c2c1cc(C#N)c1nc3ccccc3n12	none
Cc1cc2c(N=O)c(NO)ccc2[nH]1	none
COc1ccc(NC(=O)c2ccc(-c3ccccc3Cl)o2)cc1	STAT1 activator 130
Oc1ccc(-c2csc(Nc3ncccn3)n2)cc1	STAT1 activator 146, NF-kB expr up 9.1, APP 5'UTR act 173
O=C(c1ccc(F)cc1)C1CCN(C(=S)NCC2CCCO2)CC1 (configuration not stated)	none
COCC(=O)n1nc(-c2ccc(C)cc2)nc1NCc1ccc(F)cc1	none
CCn1nc(C)c(CNC(=O)CCc2nnc(-c3ccc(C(C)=O)s3)o2)c1C	none
Cc1ccc(NC(=O)c2ccc3ccccc3n2)cc1S(=O)(=O)N(C)C	STAT1 activator 134
Cc1ccc(N/C=C/C(=O)c2cccs2)cc1C	NF-kB expr up 6.6, STAT1 blocker 53, APP 5'UTR act 170, STAT3 blocker 66
Cn1cccc1C(=O)OCC(=O)N1CC(=O)Nc2ccccc21	none
Cc1cccc2nc(CSCc3ccco3)cn12	STAT1 activator 135
